Test results published in publication PMC6175367 (Journal of Clinical Pharmacology, 2018).
Structures can show the parent of a compound that is named as a salt.

How the values were obtained:
[1] = molecular target: T1, plasma renin activity (PRA) (Homo sapiens, UniProt P00797); assay type: in vivo
T1 sequence (P00797 67-406): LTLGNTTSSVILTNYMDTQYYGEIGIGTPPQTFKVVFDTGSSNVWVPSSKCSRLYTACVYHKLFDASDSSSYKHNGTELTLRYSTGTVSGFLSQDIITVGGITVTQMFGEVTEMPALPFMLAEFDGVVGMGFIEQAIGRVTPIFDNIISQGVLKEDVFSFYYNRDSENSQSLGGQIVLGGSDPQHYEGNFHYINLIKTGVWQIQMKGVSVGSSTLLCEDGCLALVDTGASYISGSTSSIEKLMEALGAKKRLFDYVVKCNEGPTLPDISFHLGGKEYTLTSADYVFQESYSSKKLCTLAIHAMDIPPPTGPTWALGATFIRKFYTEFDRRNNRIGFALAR

[2] = single‐dose administration; cited from earlier work
PRA [3] = details: ≥5 mg dose, CPH‐001 study; cited from earlier work
[4] = tested on: plasma active renin concentration (PRC); test: Plasma active renin concentration; assay type: in vivo, human
Method in brief: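 Healthy Japanese male volunteers (nonelderly 20‑45 y, elderly 65‑85 y) took test compound or placebo tablets orally once daily for 7 days, 30 min after starting breakfast with 200 mL water. Sodium-matched meals were given. Plasma active renin was measured by immunoradiometric assay at 1 h predose and 1, 2, 4, 6, 12 h postdose on days 1 and 7, 1 h predose on days 2‑6, and 23, 47, 71 h after the last dose.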

[5] = tested on: plasma angiotensin II concentration (AII); test: Plasma angiotensin II concentration; assay type: in vivo, human
Method in brief: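 Double-blind, placebo-controlled once-daily oral tablet dosing for 7 days in healthy Japanese men (nonelderly 20‑45 y, elderly 65‑85 y), given 30 min after starting breakfast with 200 mL water, with uniform meals. Plasma angiotensin II was measured by radioimmunoassay at 1 h predose and 1‑12 h postdose on days 1 and 7, predose on days 2‑6, and up to 71 h after the last dose.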

[6] = dose of up to 200 mg, healthy nonelderly adult male subjects, CPH‐001; cited from earlier work
[7] = Plasma pharmacokinetics after multiple oral administrations of imarikiren; assay type: in vivo, human
Method in brief: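 Healthy males (nonelderly 20–45 y, elderly 65–85 y) took test compound or placebo tablets orally once daily for 7 days (80 or 160 mg). Fluids were withheld from 2 h pre-dose to 4 h post-dose. Plasma parent and metabolite were measured by HPLC‑MS/MS, with noncompartmental analysis on actual sampling times. Accumulation = 100 × AUC0‑tau day 7/day 1. Age effect: elderly−nonelderly difference in ln AUC0‑tau and Cmax, day 7, with 90%/95% CI.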

[8] = Safety evaluation: adverse events, vital signs, weight, ECG, laboratory tests; assay type: in vivo, human
PRA [9] = details: aliskiren 300 mg on day 1 and days 4‐10, Japanese and white subjects; cited from earlier work
[10] = imarikiren 80 mg, day 7, Cohort 3 vs Cohort 1
[11] = imarikiren 80 mg, nonelderly, listed as imarikiren
[12] = imarikiren 160 mg, nonelderly, listed as imarikiren
[13] = imarikiren 80 mg once daily 7 days, elderly (n = 9)
[14] = imarikiren 80 mg once daily 7 days, nonelderly (n = 9)
[15] = imarikiren 80 mg, nonelderly (2 of 9 subjects)
[16] = imarikiren 160 mg once daily 7 days, nonelderly (n = 9)

Compound: COCCCCn1c(C(=O)N(CC(C)C)[C@@H]2CNC[C@H](C(=O)N3CCOCC3)C2)nc2ccccc21 [Imarikiren, Imarikiren hydrochloride]
- Time after the last administration for which inhibition of PRA was maintained ([1]; 80 mg (nonelderly and elderly) and 160 mg (nonelderly), once daily for 7 days): at least 71 hours
- PRA inhibition with multiple dosing ([1]; for 7 days, sustained for nearly 3 days after the last administration): complete inhibition
- Food effect on the PK [2]: minimal effect
- Inhibition of PRA after single oral administration (PRA [3]): completely inhibited PRA
- Change from baseline in PRC, mean (SD) ([4]; imarikiren 80 mg oral once daily, elderly, Day 2 (–1 hr)): 78.3 (72.3) pg/mL
- Change from baseline in PRC, mean (SD) ([4]; imarikiren 80 mg oral once daily, elderly, Day 7 (23 hrs)): 154.4 (168.0) pg/mL
- Change from baseline in PRC, mean (SD) ([4]; imarikiren 80 mg oral once daily, nonelderly, Day 2 (–1 hr)): 169.3 (140.9) pg/mL
- Change from baseline in PRC, mean (SD) ([4]; imarikiren 80 mg oral once daily, nonelderly, Day 7 (23 hrs)): 247.1 (130.1) pg/mL
- Change from baseline in PRC, mean (SD) ([4]; imarikiren 160 mg oral once daily, nonelderly, Day 2 (–1 hr)): 129.5 (106.8) pg/mL
- Change from baseline in PRC, mean (SD) ([4]; imarikiren 160 mg oral once daily, nonelderly, Day 7 (23 hrs)): 487.3 (264.9) pg/mL
- Change from baseline in AII ([5]; 80 mg, elderly, any time): no changes from baseline
- Change from baseline in AII ([5]; 160 mg, nonelderly, days 1 through 7): decreased from baseline
- Tolerability of single dose [6]: good tolerability
- Tmax ([7]; human, plasma, oral, 160 mg, median time to reach the maximum observed plasma concentration (Tmax), nonelderly subjects, all groups (80 and 160 mg), days 1 and 7): 1 to 2 h
- CL/F, mean (SD) ([7]; imarikiren 80 mg oral once daily, elderly, Day 1): 15.2 (4.6) L/hr
- CL/F, mean (SD) ([7]; imarikiren 80 mg oral once daily, elderly, Day 7): 14.1 (3.4) L/hr
- CL/F, mean (SD) ([7]; imarikiren 80 mg oral once daily, nonelderly, Day 1): 19.6 (3.6) L/hr
- CL/F, mean (SD) ([7]; imarikiren 80 mg oral once daily, nonelderly, Day 7): 21.5 (5.6) L/hr
- AUC0‐tau higher in elderly than in nonelderly subjects [7, 10]: 52%
- Cmax higher in elderly than in nonelderly subjects [7, 10]: 39%
- Accumulation index (AUC) percentage (100 × AUC0‐tau day 7/AUC0‐inf day 1), mean (SD) ([7]; imarikiren 80 mg, nonelderly): 94.4 (21.8) %
- Accumulation index (t1/2) percentage, mean (SD) ([7]; imarikiren 80 mg, nonelderly): 116.4 (39.1) %
- R(AUC), AUC accumulation factor percentage (100 × AUC0‐tau day 7/AUC0‐tau day 1), mean (SD) ([7]; imarikiren 80 mg, nonelderly): 106.4 (22.4) %
- Accumulation index (AUC) percentage (100 × AUC0‐tau day 7/AUC0‐inf day 1), mean (SD) [7, 11]: 94.4%
- R(AUC), AUC accumulation factor percentage (100 × AUC0‐tau day 7/AUC0‐tau day 1), mean (SD) [7, 11]: 106.4%
- CL/F, mean (SD) ([7]; imarikiren 160 mg oral once daily, nonelderly, Day 1): 19.7 (5.1) L/hr
- CL/F, mean (SD) ([7]; imarikiren 160 mg oral once daily, nonelderly, Day 7): 17.6 (3.3) L/hr
- Accumulation index (AUC) percentage (100 × AUC0‐tau day 7/AUC0‐inf day 1), mean (SD) ([7]; imarikiren 160 mg, nonelderly): 114.2 (30.0) %
- Accumulation index (t1/2) percentage, mean (SD) ([7]; imarikiren 160 mg, nonelderly): 119.7 (34.3) %
- R(AUC), AUC accumulation factor percentage (100 × AUC0‐tau day 7/AUC0‐tau day 1), mean (SD) ([7]; imarikiren 160 mg, nonelderly): 123.0 (32.6) %
- Accumulation index (AUC) percentage (100 × AUC0‐tau day 7/AUC0‐inf day 1), mean (SD) [7, 12]: 114.2%
- R(AUC), AUC accumulation factor percentage (100 × AUC0‐tau day 7/AUC0‐tau day 1), mean (SD) [7, 12]: 123.0%
- Plasma concentration reached steady state (based on trough concentration) ([7]; multiple oral administration of 80 mg and 160 mg, nonelderly): ≤ 7 days
- Overall safety and tolerability ([8]; 80 or 160 mg for 7 days nonelderly, 80 mg elderly): safe and well tolerated
- Intensity of TEAEs ([8]; all TEAEs, with the exception of moderate urticaria in 1 nonelderly subject (80 mg)): mild in intensity
- Changes in ECG parameters ([8]; all cohorts): No obvious changes
- Serious TEAEs and deaths ([8]; all cohorts, during the study): no serious TEAEs and no deaths
- TEAEs reported, subjects ([8]; all nonelderly subjects who received imarikiren): 22.2%
- TEAEs related to the study drug, subjects ([8]; all nonelderly subjects who received imarikiren (3 of 18 subjects)): 16.7%
- Subjects with any TEAEs [8, 13]: 3 (33.3) n (%)
- TEAE: Alanine aminotransferase increased [8, 13]: 1 (11.1) n (%)
- TEAE: Aspartate aminotransferase increased [8, 13]: 1 (11.1) n (%)
- TEAE: Blood creatinine phosphokinase increased [8, 13]: 0 n (%)
- TEAE: Blood triglycerides increased [8, 13]: 0 n (%)
- TEAE: Diarrhea [8, 13]: 1 (11.1) n (%)
- TEAE: Eye disorders [8, 13]: 0 n (%)
- TEAE: Feeling hot [8, 13]: 0 n (%)
- TEAE: Gastrointestinal disorders [8, 13]: 1 (11.1) n (%)
- TEAE: General disorders and administration site conditions [8, 13]: 0 n (%)
- TEAE: Headache [8, 13]: 1 (11.1) n (%)
- TEAE: Investigations [8, 13]: 2 (22.2) n (%)
- TEAE: Nervous system disorders [8, 13]: 1 (11.1) n (%)
- TEAE: Pruritus [8, 13]: 0 n (%)
- TEAE: Skin and subcutaneous tissue disorders [8, 13]: 0 n (%)
- TEAE: Urticaria [8, 13]: 0 n (%)
- TEAE: Vision blurred [8, 13]: 0 n (%)
- TEAE: White blood cell count decreased [8, 13]: 1 (11.1) n (%)
- TEAE: White blood cell count increased [8, 13]: 0 n (%)
- Subjects with any TEAEs [8, 14]: 2 (22.2) n (%)
- TEAE: Alanine aminotransferase increased [8, 14]: 0 n (%)
- TEAE: Aspartate aminotransferase increased [8, 14]: 0 n (%)
- TEAE: Blood creatinine phosphokinase increased [8, 14]: 0 n (%)
- TEAE: Blood triglycerides increased [8, 14]: 0 n (%)
- TEAE: Diarrhea [8, 14]: 0 n (%)
- TEAE: Eye disorders [8, 14]: 0 n (%)
- TEAE: Feeling hot [8, 14]: 1 (11.1) n (%)
- TEAE: Gastrointestinal disorders [8, 14]: 0 n (%)
- TEAE: General disorders and administration site conditions [8, 14]: 1 (11.1) n (%)
- TEAE: Headache [8, 14]: 0 n (%)
- TEAE: Investigations [8, 14]: 1 (11.1) n (%)
- TEAE: Nervous system disorders [8, 14]: 0 n (%)
- TEAE: Pruritus [8, 14]: 1 (11.1) n (%)
- TEAE: Skin and subcutaneous tissue disorders [8, 14]: 2 (22.2) n (%)
- TEAE: Urticaria [8, 14]: 1 (11.1) n (%)
- TEAE: Vision blurred [8, 14]: 0 n (%)
- TEAE: White blood cell count decreased [8, 14]: 0 n (%)
- TEAE: White blood cell count increased [8, 14]: 1 (11.1) n (%)
- TEAEs related to the study drug, subjects ([8]; imarikiren 80 mg, elderly (2 of 9 subjects)): 22.2%
- TEAEs reported, subjects ([8]; imarikiren 80 mg, elderly (3 of 9 subjects)): 33.3%
- TEAEs related to the study drug, subjects [8, 15]: 22.2%
- TEAEs reported, subjects [8, 15]: 22.2%
- Subjects with any TEAEs [8, 16]: 2 (22.2) n (%)
- TEAE: Alanine aminotransferase increased [8, 16]: 2 (22.2) n (%)
- TEAE: Aspartate aminotransferase increased [8, 16]: 0 n (%)
- TEAE: Blood creatinine phosphokinase increased [8, 16]: 0 n (%)
- TEAE: Blood triglycerides increased [8, 16]: 0 n (%)
- TEAE: Diarrhea [8, 16]: 0 n (%)
- TEAE: Eye disorders [8, 16]: 0 n (%)
- TEAE: Feeling hot [8, 16]: 0 n (%)
- TEAE: Gastrointestinal disorders [8, 16]: 0 n (%)
- TEAE: General disorders and administration site conditions [8, 16]: 0 n (%)
- TEAE: Headache [8, 16]: 0 n (%)
- TEAE: Investigations [8, 16]: 2 (22.2) n (%)
- TEAE: Nervous system disorders [8, 16]: 0 n (%)
- TEAE: Pruritus [8, 16]: 0 n (%)
- TEAE: Skin and subcutaneous tissue disorders [8, 16]: 0 n (%)
- TEAE: Urticaria [8, 16]: 0 n (%)
- TEAE: Vision blurred [8, 16]: 0 n (%)
- TEAE: White blood cell count decreased [8, 16]: 0 n (%)
- TEAE: White blood cell count increased [8, 16]: 0 n (%)
- TEAEs related to the study drug, subjects ([8]; imarikiren 160 mg, nonelderly (1 of 9 subjects)): 11.1%
- TEAEs reported, subjects ([8]; imarikiren 160 mg, nonelderly (2 of 9 subjects)): 22.2%
- Change in mean blood pressure ([8]; imarikiren groups, day 7 compared with baseline): decrease in mean blood pressure

Compound: COCCCOc1cc(C[C@@H](C[C@H](N)[C@@H](O)C[C@H](C(=O)NCC(C)(C)C(N)=O)C(C)C)C(C)C)ccc1OC [aliskiren]
- PRA inhibition at steady state (PRA [9]): incomplete PRA inhibition
